Measured values pooled from the literature.
Each line is one published result; the experiments were not run side by side.
Read-out: binding
Tumor necrosis factor receptor superfamily member 9: Tumor necrosis factor receptor superfamily member 9 (Homo sapiens, UniProt Q07011)
MET: Hepatocyte growth factor receptor (MET, Homo sapiens, UniProt P08581)

SMILES	target	method	pH	setting	Kd
CCCC[C@@H]1NC(=O)[C@H](Cc2ccc(O)cc2)NC(=O)[C@@H]2CCCN2C(=O)[C@H](CC(=O)O)NC(=O)[C@H](C)NC(=O)[C@H](Cc2ccccc2)NC(=O)[C@@H]2CSCCC(=O)N3CN(CN(C3)C(=O)CCSCCC(=O)N[C@@H](CC(C)(C)C)C(=O)N3CCC[C@H]3C(=O)N[C@@H](CCC(=O)O)C(=O)N[C@H](CCCCNC(=O)CCc3cn(CCOCCOCCOCCOCCOCCC(=O)N[C@H]4CSCCC(=O)N5CN6CN(C5)C(=O)CCSC[C@H](NC(=O)[C@@H](CC(=O)O)NC(=O)[C@H](Cc5cccc7ccccc57)NC(=O)[C@@H]5CCCN5C4=O)C(=O)N[C@@H](CCSC)C(=O)N[C@@H](CCCCNC(=N)N)C(=O)N[C@@H](CC(=O)O)C(=O)N[C@@H](Cc4c[nH]c5ccccc45)C(=O)N[C@@H](CO)C(=O)N[C@@H]([C@@H](C)O)C(=O)N4CCC[C@H]4C(=O)N4C[C@H](O)C[C@H]4C(=O)N[C@@H](Cc4c[nH]c5ccccc45)C(=O)N[C@H](C(N)=O)CSCCC6=O)nn3)C(=O)N3CCC[C@H]3C(=O)N[C@@H](Cc3ccc(O)cc3)C(=O)N2)C(=O)CCSCCNC1=O	Tumor necrosis factor receptor superfamily member 9	SPR	–	–	0.049 µM
CC(c1ccccc1)n1cc(-c2c(F)ccc3cn[nH]c23)c(=O)[nH]c1=O (stereo not shown)	MET	–	–	–	0.398 µM
CC[C@H](C)[C@H](NC(=O)[C@H](CCC(=O)O)NC(=O)[C@H](CCC(=O)O)NC(=O)[C@H](CCC(N)=O)NC(=O)[C@@H](NC(=O)[C@@H](N)CC(=O)O)[C@@H](C)CC)C(=O)N[C@@H](CC(C)C)C(=O)N[C@@H](CO)C(=O)NCC(=O)N[C@@H](CCCCN)C(=O)N[C@@H](CO)C(=O)O	Ubiquitin carboxyl-terminal hydrolase 7 (USP7, Homo sapiens, UniProt Q93009)	ITC	pH 8	–	424 µM
CCCCC/C=C\C/C=C\C/C=C\C/C=C\CCCC(=O)O	Nuclear receptor subfamily 4 group A member 2 (Homo sapiens, UniProt P43354)	fluorescence	–	–	58 µM
CC(c1ccccc1)n1cc(-c2cc(F)cc3c(C#N)n[nH]c23)c(=O)[nH]c1=O (stereo not shown)	MET	–	–	–	0.0794 µM
CCCC[C@@H]1NC(=O)[C@H](Cc2ccc(O)cc2)NC(=O)[C@@H]2CCCN2C(=O)[C@H](CC(=O)O)NC(=O)[C@H](C)NC(=O)[C@H](Cc2ccccc2)NC(=O)[C@@H]2CSCCC(=O)N3CN(CN(C3)C(=O)CCSC[C@@H](C(=O)N[C@@H](C)C(N)=O)NC1=O)C(=O)CCSC[C@H](NC(=O)[C@H](C)NC(C)=O)C(=O)N[C@@H]([C@@H](C)CC)C(=O)N[C@@H](CCC(=O)O)C(=O)N[C@@H](CCC(=O)O)C(=O)N[C@H](CCCCNC(=O)CCc1cn(CCOCCOCCOCCOCCOCCC(=O)N[C@H]3CSCCC(=O)N4CN5CN(C4)C(=O)CCSC[C@H](NC(=O)[C@@H](CC(=O)O)NC(=O)[C@H](Cc4cccc6ccccc46)NC(=O)[C@@H]4CCCN4C3=O)C(=O)N[C@@H](CCSC)C(=O)N[C@@H](CCCCNC(=N)N)C(=O)N[C@@H](CC(=O)O)C(=O)N[C@@H](Cc3c[nH]c4ccccc34)C(=O)N[C@@H](CO)C(=O)N[C@@H]([C@@H](C)O)C(=O)N3CCC[C@H]3C(=O)N3C[C@H](O)C[C@H]3C(=O)N[C@@H](Cc3c[nH]c4ccccc34)C(=O)N[C@H](C(N)=O)CSCCC5=O)nn1)C(=O)N[C@@H](CCC(N)=O)C(=O)N[C@@H](Cc1ccc(O)cc1)C(=O)N2	Tumor necrosis factor receptor superfamily member 9	SPR	–	–	0.043 µM
CC(c1ccccc1)n1cc(-c2ccccn2)c(=O)[nH]c1=O (stereo not shown)	MET	–	–	–	5.01 µM
OC[C@H]1OC(O)[C@H](O)[C@@H](O)[C@@H]1O (stereo partly shown)	Hexokinase-4 (GCK, Homo sapiens, UniProt P35557)	stopped-flow	–	–	5000 µM
CCCC[C@@H]1NC(=O)[C@H](Cc2ccc(O)cc2)NC(=O)[C@@H]2CCCN2C(=O)[C@H](CC(=O)O)NC(=O)[C@H](C)NC(=O)[C@H](Cc2ccccc2)NC(=O)[C@@H]2CSCCC(=O)N3CN(CN(C3)C(=O)CCSC[C@H](NC(C)=O)C(=O)N[C@@H](CC(C)(C)C)C(=O)N3CCC[C@H]3C(=O)N[C@@H](CCC(=O)O)C(=O)N[C@H](CCCCNC(=O)CCc3cn(CCOCCOCCOCCOCCOCCC(=O)N[C@H]4CSCCC(=O)N5CN6CN(C5)C(=O)CCSC[C@H](NC(=O)[C@@H](CC(=O)O)NC(=O)[C@H](Cc5cccc7ccccc57)NC(=O)[C@@H]5CCCN5C4=O)C(=O)N[C@@H](CCSC)C(=O)N[C@@H](CCCCNC(=N)N)C(=O)N[C@@H](CC(=O)O)C(=O)N[C@@H](Cc4c[nH]c5ccccc45)C(=O)N[C@@H](CO)C(=O)N[C@@H]([C@@H](C)O)C(=O)N4CCC[C@H]4C(=O)N4C[C@H](O)C[C@H]4C(=O)N[C@@H](Cc4c[nH]c5ccccc45)C(=O)N[C@H](C(N)=O)CSCCC6=O)nn3)C(=O)N3CCC[C@H]3C(=O)N[C@@H](Cc3ccc(O)cc3)C(=O)N2)C(=O)CCSCCNC1=O	Tumor necrosis factor receptor superfamily member 9	SPR	–	–	0.03 µM
CCCN1CCc2cc(OC)cc3c2[C@H]1Cc1ccc(O)c(O)c1-3	D(2) dopamine receptor (Drd2, Rattus norvegicus, UniProt P61169)	radioligand	–	cell membranes	0.00221 µM
